In ChEMBL document CHEMBL4304759, “Identifying Novel Anti-Osteoporosis Leads with a Chemotype-Assembly Approach” (J Med Chem, 2019):

System: BMDM
Assay: Anti-osteoporosis activity in C57BL/6 mouse bone marrow macrophages assessed as inhibition of M-CSF/RANKL-induced osteoclast differentiation supplemented with fresh medium containing compounds every 2 days for 5 measured post-last dose by TRAP staining based assay
Assay type: functional, cell-based
Settings: C57BL/6, BMDM, 5 days
Summary of the method: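 Mouse (C57BL/6, 6-week) BMMs were plated at 6×10³ cells/well with M-CSF 30 ng/mL overnight, then given complete α-MEM with M-CSF and GST-rRANKL 100 ng/mL plus compound at varied concentrations, refreshed every 2 days. At day 5 cells were fixed in 4% paraformaldehyde and TRAcP-stained; TRAcP+ cells with >3 nuclei were counted.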

Compound	IC50 [nM]
CCOC(=O)c1sc(NC(=O)Cn2cc(-c3ccc(F)cc3)nn2)nc1C	660
Nc1cccc(-c2cn(CC(=O)Nc3nccs3)nn2)c1	1270
O=C(Nc1nc2ccccc2s1)c1cc2ccccc2c(=O)o1	5130
CCOC(=O)c1ccccc1SCC(=O)Nc1nccs1	3980
CCOC(=O)c1sc(NC(=O)Cn2cc(-c3ccc([N+](=O)[O-])cc3)nn2)nc1C	1840
Cc1csc(NC(=O)Cn2cc(-c3ccc([N+](=O)[O-])cc3)nn2)n1	190
N#Cc1ccc(-c2cn(CC(=O)Nc3nccs3)nn2)cc1	270
Cc1csc(NC(=O)Cn2cc(-c3ccc(C(=O)O)cc3)nn2)n1	> 30000
Cc1cc(NC(=O)Cn2cc(-c3ccc(Cl)cc3)nn2)no1	1910
Cc1cc(NC(=O)Cn2cc(-c3cccc(Cl)c3)nn2)no1	> 30000
O=C(Cn1cc(-c2ccncc2)nn1)Nc1nc2ccccc2s1	50
O=C(Cn1cc(-c2ccc([N+](=O)[O-])cc2)nn1)Nc1nc2ccccc2s1	3280
COc1cccc(-c2cn(-c3ccc(C(F)(F)F)cc3)nc2C(=O)NCCCN(C)C)c1	> 30000
Cc1ccc(-c2csc(NC(=O)c3ccc(C)o3)n2)cc1	4030
CC(C)Oc1ccccc1C(=O)Nc1nccs1	12600
COc1ccc(-c2cn(CC(=O)Nc3nccs3)nn2)cc1	510
Cc1cc(NC(=O)Cn2cc(-c3ccccc3Cl)nn2)no1	> 30000
Cc1csc(NC(=O)Cn2cc(-c3ccc(F)cc3)nn2)n1	250
O=C(C1=C(O)C(=O)N(CCCn2ccnc2)[C@@H]1c1cccc(O)c1)c1ccc2c(c1)OCCO2	2700
CCOc1cc(C(=O)Nc2nccs2)cc(OCC)c1OCC	6750
CCOC(=O)c1sc(NC(=O)Cn2cc(-c3cccs3)nn2)nc1C	20
Cc1cc(NC(=O)Cn2cc(-c3ccc([N+](=O)[O-])cc3)nn2)no1	1220
COc1cccc(-c2cn(-c3ccc(C(F)(F)F)cc3)nc2C(=O)N2CCN(c3ncccn3)CC2)c1	> 30000

Compound	IC50 [nM]
Cc1cnc(NC(=O)c2ccc3c(c2)OCO3)s1	> 30000
COC(=O)c1ccc(-c2cn(CC(=O)Nc3nc(C)cs3)nn2)cc1	> 30000
CCOC(=O)c1sc(NC(=O)Cn2cc(-c3ccc(C#N)cc3)nn2)nc1C	310
CCCn1c(=O)c(C(=O)Nc2nccs2)c(O)c2ccccc21	3980
O=C(Cn1cc(-c2ccccc2Cl)nn1)Nc1nc2ccccc2s1	> 30000
C#Cc1ccc(-c2cn(CC(=O)Nc3nccs3)nn2)cc1	> 30000
COc1cccc(-c2cn(-c3ccc(C(F)(F)F)cc3)nc2C(=O)NC2CCCCC2)c1	> 30000
O=C(Cn1cc(-c2ccc(F)cc2)nn1)Nc1nccs1	190
Cc1csc(NC(=O)Cn2cc(-c3ccccc3Cl)nn2)n1	1240
N#Cc1ccc(-c2cn(CC(=O)Nc3nc4ccccc4s3)nn2)cc1	> 30000
COc1ccc(-c2cn(CC(=O)Nc3cc(C)on3)nn2)cc1	> 30000
O=C(Cn1cc(-c2cccs2)nn1)Nc1nccs1	> 30000
COc1cccc(OC)c1C(=O)Nc1nc(C)c(C(C)=O)s1	2140
N#Cc1ccc(C(=O)Nc2nccs2)cc1	> 30000
COC(=O)c1ccc(-c2cn(CC(=O)Nc3cc(C)on3)nn2)cc1	> 30000
O=C(Cn1cc(-c2cccs2)nn1)Nc1nc2ccccc2s1	21400
Cc1nc(NC(=O)/C=C/c2ccc3c(c2)OCO3)sc1C	8110
O=C(Cn1cc(-c2ccc([N+](=O)[O-])cc2)nn1)Nc1nccs1	1040
Cc1cc(NC(=O)Cn2cc(-c3ccc(F)cc3)nn2)no1	> 30000
Cc1csc(NC(=O)Cn2cc(-c3cccs3)nn2)n1	40
O=C(Cn1cc(-c2ccc(Cl)cc2)nn1)Nc1nccs1	1100
Cc1csc(NC(=O)Cn2cc(-c3cccc(N)c3)nn2)n1	250
Cc1cc(NC(=O)Cn2cc(-c3ccncc3)nn2)no1	430

Compound	IC50 [nM]
O=C(Cn1cc(-c2ccc(Cl)cc2)nn1)Nc1nc2ccccc2s1	130
COc1ccc(-c2cn(CC(=O)Nc3nc4ccccc4s3)nn2)cc1	1330
O=C(Cn1cc(-c2ccc(F)cc2)nn1)Nc1nc2ccccc2s1	> 30000
CCOC(=O)c1sc(NC(=O)Cn2cc(-c3ccncc3)nn2)nc1C	120
Cc1cc(NC(=O)Cn2cc(-c3ccc(C#N)cc3)nn2)no1	9320
CCOC(=O)c1sc(NC(=O)Cn2cc(-c3ccccc3Cl)nn2)nc1C	130
COC(=O)c1ccc(-c2cn(CC(=O)Nc3nc4ccccc4s3)nn2)cc1	> 30000
O=C(c1cc2ccccc2s1)N1CCOCC1	3150
O=C(Cn1cc(-c2cccc(Cl)c2)nn1)Nc1nccs1	> 30000
Cc1csc(NC(=O)Cn2cc(-c3ccncc3)nn2)n1	100
C#Cc1ccc(-c2cn(CC(=O)Nc3cc(C)on3)nn2)cc1	> 30000
Cc1csc(NC(=O)Cn2cc(-c3ccc(Cl)cc3)nn2)n1	520
CCOC(=O)c1sc(NC(=O)Cn2cc(-c3ccc(Cl)cc3)nn2)nc1C	180
O=C(Cn1cc(-c2ccccc2Cl)nn1)Nc1nccs1	60
CCCN1C(=O)c2ccc(C(=O)Nc3nccs3)cc2C1=O	10000
COc1ccc(-c2cn(CC(=O)Nc3nc(C)cs3)nn2)cc1	3890
Nc1cccc(-c2cn(CC(=O)Nc3nc4ccccc4s3)nn2)c1	1110
COc1cccc(-c2cn(-c3ccc(C(F)(F)F)cc3)nc2C(=O)N2CCc3ccccc3C2)c1	> 30000
O=C(NCc1ccco1)c1cc2ccccc2c(=O)o1	4240
CCOC(=O)c1sc(NC(=O)Cn2cc(-c3ccc(OC)cc3)nn2)nc1C	2330
Cc1cc(NC(=O)Cn2cc(-c3cccs3)nn2)no1	> 30000
Cc1ccc(-c2csc(NCc3ccc(C)o3)n2)cc1	1190
